Laboratory results from ChEMBL document CHEMBL1275590, “Novel arylimidamides for treatment of visceral leishmaniasis” (Antimicrob Agents Chemother, 2010).

Columns and labels:
[1] = Cmax in Swiss Webster mouse at 16.5 mg/kg, po by HPLC-MS/MS analysis; type: ADME, organism-based; set-up: dose 16.5 mg/kg, route oral; settings: in vivo
In short: (§1)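 Male Swiss Webster mice, n = 3 per time point. For i.v., the compound was dissolved in sterile water, diluted 1:1 with 2× saline, and given as a tail-vein bolus over ~10–20 s. For p.o., it was given by gavage in sterile water. Dose volume was 5 ml/kg. Terminal plasma was taken from 5 min to 72 h and measured by HPLC-MS/MS (calibration 2.5–10,000 nM). Parameters came from noncompartmental analysis.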

Mus musculus [2] = experiment: Toxicity in BALB/c mouse assessed as occurrence of edema at 150 mg/kg/day, po; type: organism-based; set-up: route oral; settings: in vivo
In short: (§2)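 Female BALB/c mice (n = 5 per dose), dosed once daily for 5 consecutive days p.o. (20 ml/kg) or i.v. (10 ml/kg) with compound in sterile water, prepared fresh daily under yellow light. Vehicle controls n = 5 per route. Clinical observations, body weights, serum chemistry and hematology on day 6 before necropsy; histopathology of formalin-fixed tissues. Chemistry analysed by one-way ANOVA with Dunnett's posttest.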

[3] = Tmax in Swiss Webster mouse at 131 mg/kg, po by HPLC-MS/MS analysis; type: ADME, organism-based; set-up: dose 131 mg/kg, route oral; settings: in vivo
In short: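 Male Swiss Webster mice (n = 3 per time point), single dose by oral gavage (sterile water solution) or tail-vein bolus i.v. (water diluted 1:1 with 2× saline, over ~10–20 s); dose volume 5 ml/kg. Terminal blood sampled from 5 min to 72 h postdose; plasma quantified by HPLC-MS/MS (positive-ion SRM). Noncompartmental analysis gave Cmax, Tmax, AUC0-∞, CL, Vss; bioavailability from p.o. versus i.v. exposure.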

[4] = Half life in Swiss Webster mouse at 1 mg/kg, iv by HPLC-MS/MS analysis; type: ADME, organism-based; set-up: dose 1 mg/kg, route intravenous; settings: in vivo
In short: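 Male Swiss Webster mice, n = 3 per time point. For i.v., the compound was dissolved in sterile water, diluted 1:1 with 2× saline, and given as a tail-vein bolus over ~10–20 s. For p.o., it was given by gavage in sterile water. Dose volume was 5 ml/kg. Parameters came from noncompartmental analysis.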

Mus musculus [5] = experiment: Toxicity in BALB/c mouse assessed as occurrence of ruffled fur at 150 mg/kg/day, po administered for five days measured on day 4; type: organism-based; set-up: route oral; settings: in vivo; in short: as §2
Mus musculus [6] = experiment: Toxicity in BALB/c mouse assessed as tremor at 100 mg/kg/day, ip after second dose; type: organism-based; set-up: route intraperitoneal; settings: in vivo
In short: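 Acute overt toxicity was checked in uninfected female BALB/c mice before the efficacy work. Compounds were given intraperitoneally once daily for 5 days, and mice were watched for clinical signs such as ruffled fur, hypoactivity, tremors, ataxia and startle, and for survival.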

[7] = Cmax in Swiss Webster mouse at 66 mg/kg, po by HPLC-MS/MS analysis; type: ADME, organism-based; set-up: dose 66 mg/kg, route oral; settings: in vivo; in short: as §1
Leishmania donovani [8] = experiment: Antileishmanial activity against Leishmania donovani WR378 infected in golden Syrian hamster assessed as reduction in liver parasitemia at 50 mg/kg/day, po administered for five days; type: functional; settings: 120 h
In short: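 11-day golden hamster VL model adapted from an 8-day method, using L. donovani WR378 metacyclic promastigotes. Dosing was oral, once daily for 5 days. Animals were euthanized on day 11 post-infection. Liver, spleen and femoral bone marrow (flushed with Schneider's medium) were harvested.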

[9] = Volume of distribution in Swiss Webster mouse at 5 mg/kg, iv by HPLC-MS/MS analysis; type: ADME, organism-based; set-up: dose 5 mg/kg, route intravenous; settings: in vivo
In short: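 Male Swiss Webster mice (n = 3 per time point) got a single tail-vein bolus over ~10 to 20 s, 5 ml/kg. Compound was dissolved in sterile water at 2× and diluted 1:1 with 2× saline. Terminal blood was taken from 5 min to 72 h, and plasma was quantified by HPLC-MS/MS. Vss came from noncompartmental analysis.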

Mus musculus [10] = experiment: Hepatotoxicity in BALB/c mouse assessed as ALT level in serum at 30 mg/kg/day, iv administered for five days (Rvb= 34 U/L); type: toxicity, organism-based; set-up: route intravenous; settings: in vivo
[11] = Induction of mutagenicity in Salmonella serovar Typhimurium TA 98 assessed as number of revertant colonies at 500 ug by Ames assay in presence of Aroclor 1254-induced rat liver S9 metabolic activation system; type: toxicity, subcellular, Salmonella enterica subsp. enterica serovar Typhimurium
In short: (§3)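 Plate incorporation test, S. Typhimurium TA98 (and TA100), with or without Aroclor 1254-induced rat liver S9 (10% vol/vol). Compound dissolved in sterile water, serially diluted to 1–1,000 or 1–500 μg/plate. Positive controls: 2-nitrofluorene and sodium azide without S9, 2-aminoanthracene with S9; water and DMSO vehicle controls. Revertant colonies and background lawn scored; mutagen if mean revertants ≥2-fold solvent control. Single experiment.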

[12] = Half life in Swiss Webster mouse at 5 mg/kg, iv by HPLC-MS/MS analysis; type: ADME, organism-based; set-up: dose 5 mg/kg, route intravenous; settings: in vivo; in short: as §1
Leishmania donovani [13] = experiment: Antileishmanial activity against Leishmania donovani promastigotes in BALB/c mouse assessed as inhibition of liver parasitemia at 100 mg/kg/day, po administered for five days; type: functional; set-up: scale not given: the % may be the effect or the level left
In short: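 Murine VL model in L. donovani-infected mice. Compounds were dissolved in water and given i.p. or p.o. once daily for 5 days (4 days for one i.p. regimen). Liver parasitemia was compared with untreated controls by unpaired Student's t test, P ≤ 0.05.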

Mus musculus [14] = experiment: Renal toxicity in BALB/c mouse assessed as blood urea nitrogen level in serum at 30 mg/kg/day, iv administered for five days (Rvb= 20 mg/dl); type: organism-based; set-up: route intravenous; settings: in vivo; in short: as §2
[15] = Induction of mutagenicity in Salmonella serovar Typhimurium TA 98 assessed as number of revertant colonies at 500 ug by Ames assay; type: toxicity, Salmonella enterica subsp. enterica serovar Typhimurium; in short: as §3
[16] = Drug level in Swiss Webster mouse spleen at 70 mg/kg, po after 2 hrs by HPLC/UV analysis; settings: read-out: Drug uptake
Mus musculus [17] = experiment: Hepatotoxicity in BALB/c mouse assessed as alkaline phosphatase in serum at 150 mg/kg/day, po administered for five days (Rvb= 129 U/L); type: toxicity, organism-based; set-up: route oral; settings: in vivo
[18] = Induction of mutagenicity in Salmonella serovar Typhimurium TA 100 assessed as number of revertant colonies at 50 ug by Ames assay; type: toxicity, Salmonella enterica subsp. enterica serovar Typhimurium; settings: in vivo
In short: (§4)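 Ames plate incorporation with S. Typhimurium TA98 and TA100, with or without Aroclor 1254-induced rat liver S9 (10% vol/vol). Compound was dissolved in sterile water and serially diluted to 1–500 μg/plate. Positive controls were 2-nitrofluorene and sodium azide without S9, and 2-aminoanthracene with S9; sterile water and DMSO served as vehicles. Revertant colonies and background lawn were scored. A mutagen was defined as a mean revertant count at least 2-fold over solvent control. Single experiment.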

[19] = Induction of mutagenicity in Salmonella serovar Typhimurium TA 98 assessed as number of revertant colonies at 1 ug by Ames assay in presence of Aroclor 1254-induced rat liver S9 metabolic activation system; type: toxicity, subcellular, Salmonella enterica subsp. enterica serovar Typhimurium; in short: as §4
Mus musculus [20] = experiment: Hepatotoxicity in BALB/c mouse assessed as AST level in serum at 30 mg/kg/day, iv administered for five days (Rvb= 65 U/L); type: toxicity, organism-based; set-up: route intravenous; settings: in vivo
[21] = Induction of mutagenicity in Salmonella serovar Typhimurium TA 98 assessed as number of revertant colonies at 1 ug by Ames assay; type: toxicity, Salmonella enterica subsp. enterica serovar Typhimurium; settings: in vivo; in short: as §4
[22] = Induction of mutagenicity in Salmonella serovar Typhimurium TA 100 assessed as number of revertant colonies at 1 ug by Ames assay; type: toxicity, Salmonella enterica subsp. enterica serovar Typhimurium; settings: in vivo; in short: as §4
Mus musculus [23] = experiment: Hepatotoxicity in BALB/c mouse assessed as ALT level in serum at 100 mg/kg/day, po administered for five days (Rvb= 36 U/L); type: toxicity, organism-based; set-up: route oral; settings: in vivo

CCOc1cc(NC(=N)c2ccccn2)ccc1-c1ccc(-c2ccc(NC(=N)c3ccccn3)cc2OCC)o1
Cmax [1]: 20 nM | Activity (Mus musculus [2]): Toxic | Tmax [3]: 2 h | half-life [4]: 17 h | Activity (Mus musculus [5]): Toxic | Activity (Mus musculus [6]): Toxic | Cmax [7]: 400 nM

CC(C)Oc1cc(NC(=N)c2ccccn2)ccc1-c1ccc(-c2ccc(NC(=N)c3ccccn3)cc2OC(C)C)o1
inhibition in vivo at 50 mg/kg/day (Leishmania donovani [8]): 76% | Vd [9]: 15 L/kg | Activity (Mus musculus [10]): 35 U/L | Activity [11]: 47 | half-life [12]: 24 h | Activity (Leishmania donovani [13]): 71% | Activity (Mus musculus [14]): 24 mg/dL | Activity [15]: 28 | concentration at 2 h [16]: 43100 nM | Activity (Mus musculus [17]): 142 U/L | Activity [18]: 79 | Activity [19]: 43 | Activity (Mus musculus [20]): 73 U/L | Activity [21]: 38 | Activity [22]: 152 | Activity (Mus musculus [23]): 34 U/L
